Measured values from article PMC12034291 (International Journal of Nanomedicine, 2025).
Converted amounts (≈) assume the structure as drawn. “Also recorded” adds a separate entry of the source.

Columns and labels:
[1] = after combining with nanoprobes; cited from earlier work
FLT4 = settings: cited from earlier work
[2] = cited from earlier work
HEB cells = experiment: CCK-8 cytotoxicity assay, HEB cells; type: cell-based, human; settings: TMVP1 0, 15, 30, 60, 120 μg/mL, P>0.05
Procedure, shortened: (§1)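 CCK-8 viability assay in cells grown in high-glucose DMEM with 10% FBS at 37°C, 5% CO2. Peptide alone was tested at 0, 15, 30, 60 and 120 μg/mL in medium with 10% serum. Blank wells received medium only. Because the test material carries a fluorescent label, parallel wells without CCK-8 gave a D(450) background, which was subtracted. Viability (%) = (experimental − blank)/(control − blank) × 100. Three independent repeats, mean ± SD, t-test/one-way ANOVA.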

[3] = tested on: FLT4 protein (U87 and U373 cells); experiment: Fluorescent peptide in vitro binding / colocalization with FLT4; type: cell-based, human; settings: FAM-labeled TMVP1; confocal, green and red light brightness 110
[4] = UV-visible spectrophotometry of TMVP1 coupling rate; type: physicochemical; settings: FAM-labeled TMVP1
Procedure, shortened: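 Coupling efficiency of the FAM-labelled peptide to liposomes was measured by UV-visible absorbance at 456 nm, before and after coupling. Coupling rate = (absorbance decrease)/(absorbance before coupling) × 100%. Liposome-bound peptide concentration was estimated from this rate.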

U87 cells = experiment: CCK-8 cytotoxicity assay, U87 cells; type: cell-based, human
Procedure, shortened: as §1

FLT4 protein = experiment: Surface plasmon resonance; type: binding; settings: TMVP1 10 mg/mL; FLT4 protein 0.6 mg/mL on CM5 chip
Procedure, shortened: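 SPR on a […]. Recombinant FLT4 protein (0.6 mg/mL) was coupled directly to a CM5 chip as the solid phase. The peptide (10 mg/mL) was run as analyte in the mobile phase. The maximum binding response within 150 s was recorded in RU, where 1 RU = 1 pg/mm² surface change.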

| Compound | biocompatibility and in vivo stability [1] | binding speed to FLT4 versus traditional monoclonal antibodies (FLT4) | immunogenicity versus traditional monoclonal antibodies [2] | biological toxicity of peptide alone to HEB cells (HEB cells) | fluorescence intensity, U87 versus U373 cell line [3] | absorbance after coupling TMVP1 ([4]; 456 nm) | absorbance before coupling TMVP1 ([4]; 456 nm) | TMVP1 coupling rate ([4]; absorbance at 456 nm, (absorbance decrease before and after coupling)/(absorbance before coupling) × 100%) | TMVP1 concentration (from coupling rate) ([4]; estimated from coupling rate) | cytotoxicity of peptide alone towards U87 cells (U87 cells; CCK-8, U87 cells, TMVP1 0, 15, 30, 60, 120 μg/mL, P>0.05) | binding affinity to FLT4 (in words) (FLT4 protein) | IC50 (U87 cells; Homo sapiens, U-87 MG, read-out: IC50 (cytotoxicity)) |
| --- | --- | --- | --- | --- | --- | --- | --- | --- | --- | --- | --- | --- |
| LARGR [TMVP1] | good biocompatibility and in vivo stability | faster binding speed | lower immunogenicity than traditional monoclonal antibodies | no significant biological toxicity | the fluorescence intensity in the U87 cell line was higher than in the U373 cell line | 0.069 | 0.296 | 76.68% | around 0.153 mg/mL | did not show significant cytotoxicity towards U87 cells; also recorded: no significant biological toxicity | strong binding affinity | – |
| Cn1nnc2c(C(N)=O)ncn2c1=O [TMZ, Temozolomide, reference compound] | – | – | – | – | – | – | – | – | – | – | – | 48.4 µg/mL (≈ 249 µM) |
